Experimental data pooled from the literature.
Protocols differ between the studies behind these lines.
Nos2: Nitric oxide synthase, inducible (Nos2, Mus musculus, UniProt P29477)
STK38: Serine/threonine-protein kinase 38 (STK38, Homo sapiens, UniProt Q15208)

SMILES | target | test | conditions | endpoint | value
COc1cc(Nc2ncc(F)c(Nc3ccc4c(n3)NC(=O)C(C)(C)O4)n2)cc(OC)c1OC | Citron Rho-interacting kinase (CIT, Homo sapiens, UniProt O14578) | binding | 10 µM | inhibition | 99%
C[C@H](C(=O)N[C@H]1COc2ccccc2[C@@H]1S(C)(=O)=O)c1ccc(F)cc1 | Nos2 | enzyme activity, inhibitor | 10 µM | inhibition | 3%
Nc1ncc(-c2nc(N3CCOCC3)nc(N3CCOCC3)n2)c(C(F)F)n1 | Proto-oncogene tyrosine-protein kinase receptor Ret (RET, Homo sapiens, UniProt P07949, M918T) | binding, competition with immobilised ligand | 10 µM | remaining binding | 78%
C#Cc1n[nH]c2c(-c3cn(C(C)c4ccccn4)c(=O)[nH]c3=O)cc(F)cc12 (centres unmarked) | Proto-oncogene tyrosine-protein kinase receptor Ret (RET, Homo sapiens, UniProt P07949, V804L) | enzyme activity, inhibitor | 1 µM | inhibition | 4.9%
Cc1nn(C)cc1-c1nc2c(N3CCN(Cc4ccc(Cl)cc4)CC3)c(Cl)cnc2[nH]1 | STK38 | binding, competition with immobilised ligand | 1 µM | remaining binding | 86%
COc1ncccc1-c1cnn2ccc(N3CCN(C(=O)OC(C)C)CC3)nc12 | STK38 | binding, competition with immobilised ligand | 1 µM | remaining binding | 84%
c1ccc(C(NCCNC(c2ccccc2)c2ccccc2)c2ccccc2)cc1 | Nos2 | enzyme activity, inhibitor | 10 µM | inhibition | 3%
Cc1sc2c(c1C)C(c1ccc(Cl)cc1)=N[C@@H](CC(=O)OC(C)(C)C)c1nnc(C)n1-2 | Stimulator of interferon genes protein (STING1, Homo sapiens, UniProt Q86WV6, H232R) | thermal stability, DSF | 50 µM | ΔTm | -0.5 °C
